Source: ChEMBL document CHEMBL1144999, “Identification of a novel, selective GABA(A) alpha5 receptor inverse agonist which enhances cognition” (J Med Chem, 2003)

How the values were obtained:
[1] = biological target: GABA-A receptor; anion channel; assay: Binding affinity for GABA-A Benzodiazepine receptor; format: protein-complex assay
How it was run: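 Displacement of [3H]Ro 15-1788 binding from harvested L(tk-) cells stably expressing human recombinant GABA-A receptors with β3 and γ2 subunits plus α1, α2, α3 or α5. […] Ki given as geometric mean ± SEM of three independent determinations.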

[2] = biological target: GABA-A receptor; alpha-1/beta-3/gamma-2 (Homo sapiens) (UniProt P14867+P18507+P28472); assay: Efficacy for human GABA-A receptor alpha-1-beta-3-gamma-2 subunits expressed in mammalian fibroblast L(tk-)cells; format: cell-based
[3] = biological target: T1, Gamma-aminobutyric acid receptor subunit alpha-5 (Mus musculus) (UniProt Q8BHJ7); assay: In vivo [3H]L-655708 binding to mouse GABA-A receptor alpha-5 subunit at 3 mg/kg ip dose; format: organism-based; design: dose 3 mg/kg
T1 sequence (whole entry): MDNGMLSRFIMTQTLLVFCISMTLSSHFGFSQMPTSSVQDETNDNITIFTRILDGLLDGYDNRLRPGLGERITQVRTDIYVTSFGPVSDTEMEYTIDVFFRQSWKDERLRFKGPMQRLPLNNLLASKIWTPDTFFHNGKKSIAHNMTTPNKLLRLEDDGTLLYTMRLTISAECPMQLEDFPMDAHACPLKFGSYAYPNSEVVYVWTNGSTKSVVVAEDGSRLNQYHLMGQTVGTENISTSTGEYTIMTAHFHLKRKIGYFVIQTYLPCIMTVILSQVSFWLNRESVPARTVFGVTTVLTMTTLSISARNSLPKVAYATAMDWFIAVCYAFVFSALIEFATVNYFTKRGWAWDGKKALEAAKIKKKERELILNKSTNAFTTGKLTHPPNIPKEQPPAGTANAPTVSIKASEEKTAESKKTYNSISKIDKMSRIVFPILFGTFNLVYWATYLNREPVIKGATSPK
How it was run: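 Mice were dosed ip at 10 mL/kg in 70% PEG 300. Controls were vehicle (total binding) and 5 mg/kg bretazenil (nonspecific). [3H]L-655,708 (11 µCi/mL, 1 mL/kg) was given iv 1 min before killing, 30 min after drug. Forebrain was homogenized in ice-cold 10 mM KH2PO4/100 mM KCl pH 7.4, filtered and counted by scintillation. Occupancy = 100 − (drug/vehicle specific binding)×100.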

[4] = biological target: T2, GABA-A receptor; alpha-5/beta-3/gamma-2 (Homo sapiens) (UniProt P18507+P28472+P31644); assay: Efficacy for GABA-A receptor alpha-5-beta-3-gamma-2 subunits expressed in Xenopus laevis oocytes by two-electrode voltage clamp recording; format: cell-based; conditions: Oocyte
How it was run: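 Two-electrode voltage clamp on Xenopus laevis oocytes injected with human α5β3γ2 cDNA, recorded 2-4 days after injection. Expression checked with 3 mM GABA; oocytes with currents <0.3 μA rejected. A GABA EC20 was determined per oocyte. Compound applied at a single concentration near 100× Ki. Efficacy (%) = (current with compound/control EC20 current × 100) − 100.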

[5] = biological target: T2, GABA-A receptor; alpha-5/beta-3/gamma-2 (Homo sapiens); assay: Efficacy for human GABA-A receptor alpha-5-beta-3-gamma-2 subunits expressed in mammalian fibroblast L(tk-)cells; format: cell-based
[6] = biological target: GABA-A receptor; alpha-2/beta-3/gamma-2 (Homo sapiens) (UniProt P18507+P28472+P47869); assay: Efficacy for human GABA-A receptor alpha-2-beta-3-gamma-2 subunits expressed in mammalian fibroblast L(tk-)cells; format: cell-based
[7] = biological target: GABA-A receptor; alpha-3/beta-3/gamma-2 (Homo sapiens) (UniProt P18507+P28472+P34903); assay: Efficacy for human GABA-A receptor alpha-3-beta-3-gamma-2 subunits expressed in mammalian fibroblast L(tk-)cells; format: cell-based
[8] = biological target: T3, Gamma-aminobutyric acid receptor subunit alpha-5 (Homo sapiens) (UniProt P31644); assay: Binding selectivity for GABA-A alpha5 subunit over GABA-A alpha1,alpha2 or alpha3 subunit receptors
T3 sequence (whole entry): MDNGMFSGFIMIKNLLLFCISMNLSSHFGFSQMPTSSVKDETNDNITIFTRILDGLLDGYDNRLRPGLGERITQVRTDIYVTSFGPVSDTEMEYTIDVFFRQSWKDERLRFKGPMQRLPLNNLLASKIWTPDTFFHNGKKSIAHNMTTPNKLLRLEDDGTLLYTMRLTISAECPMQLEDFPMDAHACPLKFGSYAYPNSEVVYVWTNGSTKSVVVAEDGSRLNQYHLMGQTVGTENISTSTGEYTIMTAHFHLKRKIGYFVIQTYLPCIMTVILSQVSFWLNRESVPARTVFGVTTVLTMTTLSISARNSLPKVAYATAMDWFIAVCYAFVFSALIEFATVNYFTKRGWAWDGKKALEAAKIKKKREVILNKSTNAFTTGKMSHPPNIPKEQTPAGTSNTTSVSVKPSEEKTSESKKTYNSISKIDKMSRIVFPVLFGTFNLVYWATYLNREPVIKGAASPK
How it was run: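 Ki from [3H]Ro 15-1788 displacement at human recombinant α1, α2, α3 or α5 with β3γ2 receptors in L(tk-) cell membranes. […] Ki is geometric mean ± SEM of three determinations, and the ratio is taken against the α5 Ki.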

[9] = biological target: T3, Gamma-aminobutyric acid receptor subunit alpha-5 (Homo sapiens); assay: Binding selectivity for human gamma-aminobutyric-acid A receptor alpha-5 over GABA A alpha1,alpha2 and alpha-3 receptors

Compound	Ki [1] [nM]	Efficacy [2] [%]	Occupancy [3] [%]	Efficacy [4]	Efficacy [5] [%]	Efficacy [6] [%]	Efficacy [7] [%]	Selectivity [8]	Selectivity [9]
CC(=O)c1cc2c(s1)CCCC1=C2NN(c2ccc(Cl)cc2)C(=O)C1	4.2	–	–	–	–	–	–	–	–
CC1(C)CC(=O)c2c(SCCO)sc(-c3nccs3)c2C1	–	-21	91	-38	-51	-1	-3	13	–
CCc1c(C(=O)OC)ncc2[nH]c3cc(OC)c(OC)cc3c12	–	-71	–	-34	–	-53	–	–	6
